Measurements taken from ChEMBL document CHEMBL2062449, “Eco-friendly synthesis and biological evaluation of substituted pyrano[2,3-c]pyrazoles” (Bioorg Med Chem Lett, 2012).
In brackets after ≈: the same amount, converted by molar mass.

How the values were obtained:
Staphylococcus aureus [1] = assay: Antibacterial activity against Staphylococcus aureus at […] after 24 hrs by agar diffusion method; format: functional
Summary of the method: (§1)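 Single-concentration antibacterial screen at 100 μg/50 μL per test against the standard bacterial strains.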

Bacillus subtilis [2] = assay: Antibacterial activity against Bacillus subtilis at […] after 24 hrs by agar diffusion method; format: functional; summary of the method: as §1
Escherichia coli [3] = assay: Antibacterial activity against Escherichia coli at […] after 24 hrs by agar diffusion method; format: functional; summary of the method: as §1
Pseudomonas aeruginosa [4] = assay: Antibacterial activity against Pseudomonas aeruginosa at 100 ug/[…] after 24 hrs by agar diffusion method; format: functional; summary of the method: as §1
Staphylococcus aureus [5] = assay: Antibacterial activity against Staphylococcus aureus after 18 to 24 hrs by broth microdilution method; format: functional
Bacillus subtilis [6] = assay: Antibacterial activity against Bacillus subtilis after 18 to 24 hrs by broth microdilution method; format: functional
Escherichia coli [7] = assay: Antibacterial activity against Escherichia coli after 18 to 24 hrs by broth microdilution method; format: functional
Pseudomonas aeruginosa [8] = assay: Antibacterial activity against Pseudomonas aeruginosa after 18 to 24 hrs by broth microdilution method; format: functional
Rattus norvegicus [9] = assay: Antiinflammatory activity in Wistar rat assessed as protection against carrageenan-induced paw edema at 100 mg/kg, po administered 1 hr before carrageenan challenge measured after 30 mins; format: functional
Rattus norvegicus [10] = assay: Antiinflammatory activity in Wistar rat assessed as protection against carrageenan-induced paw edema at 100 mg/kg, po administered 1 hr before carrageenan challenge measured after 1 hr; format: functional
Rattus norvegicus [11] = assay: Antiinflammatory activity in Wistar rat assessed as protection against carrageenan-induced paw edema at 100 mg/kg, po administered 1 hr before carrageenan challenge measured after 2 hrs; format: functional
Rattus norvegicus [12] = assay: Antiinflammatory activity in Wistar rat assessed as protection against carrageenan-induced paw edema at 100 mg/kg, po administered 1 hr before carrageenan challenge measured after 3 hrs; format: functional
Rattus norvegicus [13] = assay: Antiinflammatory activity in Wistar rat assessed as protection against carrageenan-induced paw edema at 100 mg/kg, po administered 1 hr before carrageenan challenge measured after 4 hrs; format: functional
MCF7 [14] = assay: Cytotoxicity against estrogen receptor-positive human MCF7 cells assessed as inhibition of cell proliferation at 1 ug/ml after 24 hrs by MTT assay; format: functional; conditions: MCF7, 24 h
Summary of the method: (§2)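 MTT assay on MCF-7 human breast cancer cells, Taxol as reference; percentage inhibition of cell proliferation read at graded concentrations from 0.1 to 50 μg/mL (typically five or six levels per compound); IC50 in μg/mL derived from the inhibition series.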

MCF7 [15] = assay: Cytotoxicity against estrogen receptor-positive human MCF7 cells assessed as inhibition of cell proliferation at 2 ug/ml after 24 hrs by MTT assay; format: functional; conditions: MCF7, 24 h; summary of the method: as §2
MCF7 [16] = assay: Cytotoxicity against estrogen receptor-positive human MCF7 cells assessed as inhibition of cell proliferation at 4 ug/ml after 24 hrs by MTT assay; format: functional; conditions: MCF7, 24 h; summary of the method: as §2
MCF7 [17] = assay: Cytotoxicity against estrogen receptor-positive human MCF7 cells assessed as inhibition of cell proliferation at 0.5 ug/ml after 24 hrs by MTT assay; format: functional; conditions: MCF7, 24 h; summary of the method: as §2
MCF7 [18] = assay: Cytotoxicity against estrogen receptor-positive human MCF7 cells assessed as inhibition of cell proliferation at 6 ug/ml after 24 hrs by MTT assay; format: functional; conditions: MCF7, 24 h; summary of the method: as §2
MCF7 [19] = assay: Cytotoxicity against estrogen receptor-positive human MCF7 cells assessed as inhibition of cell proliferation at 8 ug/ml after 24 hrs by MTT assay; format: functional; conditions: MCF7, 24 h; summary of the method: as §2
MCF7 [20] = assay: Cytotoxicity against estrogen receptor-positive human MCF7 cells assessed as inhibition of cell proliferation after 24 hrs by MTT assay; format: functional, cell-based; conditions: Homo sapiens, MCF7, 24 h; read-out: IC50; summary of the method: as §2
MCF7 [21] = assay: Cytotoxicity against estrogen receptor-positive human MCF7 cells assessed as inhibition of cell proliferation at 5 ug/ml after 24 hrs by MTT assay; format: functional; conditions: MCF7, 24 h; summary of the method: as §2
MCF7 [22] = assay: Cytotoxicity against estrogen receptor-positive human MCF7 cells assessed as inhibition of cell proliferation at 0.1 ug/ml after 24 hrs by MTT assay; format: functional; conditions: MCF7, 24 h; summary of the method: as §2
MCF7 [23] = assay: Cytotoxicity against estrogen receptor-positive human MCF7 cells assessed as inhibition of cell proliferation at 0.25 ug/ml after 24 hrs by MTT assay; format: functional; conditions: MCF7, 24 h; summary of the method: as §2
MCF7 [24] = assay: Cytotoxicity against estrogen receptor-positive human MCF7 cells assessed as inhibition of cell proliferation at 2.5 ug/ml after 24 hrs by MTT assay; format: functional; conditions: MCF7, 24 h; summary of the method: as §2

Row | Structure (SMILES) | inhibition zone (IZ) (Staphylococcus aureus [1]) [mm] | inhibition zone (IZ) (Bacillus subtilis [2]) [mm] | inhibition zone (IZ) (Escherichia coli [3]) [mm] | inhibition zone (IZ) (Pseudomonas aeruginosa [4]) [mm] | Activity (Rattus norvegicus [9]) [%] | Activity (Rattus norvegicus [10]) [%] | Activity (Rattus norvegicus [11]) [%] | Activity (Rattus norvegicus [12]) [%] | Activity (Rattus norvegicus [13]) [%] | inhibition at 1 µg/mL (MCF7 [14]) [%] | inhibition at 0.5 µg/mL (MCF7 [17]) [%] | IC50 (MCF7 [20]) [µg/mL] | also measured
1 | CC1=NN=C2OC(N)=C(C#N)C(c3ccc(Oc4nc(Cl)c(Cl)cc4Cl)cc3)C12 (stereo unspecified) | 15 | 20 | 22 | 14 | 29.4 | 50 | 67.1 | 72 | 54.9 | 17.4 | 5.34 | 4.46 (≈ 9.95 µM) | MIC (Staphylococcus aureus [5]): 3.12 µg/mL (≈ 6.96 µM); MIC (Bacillus subtilis [6]): 6.25 µg/mL (≈ 13.9 µM); MIC (Escherichia coli [7]): 1.56 µg/mL (≈ 3.48 µM); MIC (Pseudomonas aeruginosa [8]): 3.12 µg/mL (≈ 6.96 µM); inhibition at 2 µg/mL (MCF7 [15]): 31.9%; inhibition at 4 µg/mL (MCF7 [16]): 42.5%; inhibition at 6 µg/mL (MCF7 [18]): 65.2%; inhibition at 8 µg/mL (MCF7 [19]): 68.6%
2 | Cc1[nH]nc2c1C(c1cccc(Oc3ccccc3)c1)C(C#N)=C(N)O2 (stereo unspecified) | 7 | 9 | 9 | 11 | 17.6 | 33.3 | 47.9 | 66.6 | 61.5 | 43.5 | 20.2 | 1.63 (≈ 4.73 µM) | inhibition at 5 µg/mL (MCF7 [21]): 83.7%; inhibition at 0.1 µg/mL (MCF7 [22]): 8.26%; inhibition at 0.25 µg/mL (MCF7 [23]): 14%; inhibition at 2.5 µg/mL (MCF7 [24]): 68.6%
